Experimental data from ChEMBL document CHEMBL1154944, “Azole-based inhibitors of AKT/PKB for the treatment of cancer” (Bioorg Med Chem Lett, 2010).

Test system: not listed separately
Assay: Antitumor activity against human U87MG cells xenografted in CD1 nude mouse assessed as inhibition of tumor growth at 30 mg/kg, po QD for 18 days relative to control
Format: functional, U-87MG ATCC
Conditions: U-87 MG, 432 h, read-out: GI
Procedure, shortened: (§1)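 10-week-old female CD1 nude mice injected sc in the flank with 5 × 10⁶ U-87 MG cells in DMEM. On day 10, randomized (n = 10) at ~200 mm³, then dosed po once daily for 18 d with supplemented diet. Tumors and body weight recorded twice weekly. Volume = length × width × height, analyzed by RMANOVA versus vehicle.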

Structure (SMILES)	inhibition in vivo at 30 mg/kg
N[C@H](CNc1ncc(-c2ccc3c(c2)CC(=O)N3)s1)Cc1ccc(C(F)(F)F)cc1	93%

Test system: not listed separately
Assay: Plasma concentration in human U87MG cells xenografted CD1 nude mouse at 30 mg/kg, po QD for 18 days measured after 3 hrs post last dose
Format: ADME, organism-based, U-87MG ATCC
Parameters: dose 30 mg/kg, route oral
Conditions: not given
Procedure, shortened: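 Female CD1 nude mice bearing U-87 MG tumors (n = 10) dosed 30 mg/kg po daily for 18 d. Plasma sampled 3 h after the last dose.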

Structure (SMILES)	concentration at 3 h
N[C@H](CNc1ncc(-c2ccc3c(c2)CC(=O)N3)s1)Cc1ccc(C(F)(F)F)cc1	6.2 µM

Test system: not listed separately
Assay: Cytotoxicity against human U87MG cells after 3 days by alamar blue assay
Format: functional, cell-based, U-87MG ATCC
Conditions: U-87 MG, 72 h
Procedure, shortened: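 U-87 MG cells seeded at 6000 cells/well in 5% FBS and treated with threefold serial dilutions for three days. Viability read by alamarBlue staining.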

Structure (SMILES)	IC50
N[C@H](CNc1ncc(-c2ccc3c(c2)CC(=O)N3)s1)Cc1ccc(C(F)(F)F)cc1	630 nM

Test system: not listed separately
Assay: Half life in Sprague-Dawley rat at 2 mg/kg, iv
Format: ADME, organism-based
Parameters: dose 2 mg/kg, route intravenous
Conditions: in vivo
Procedure, shortened: (§2)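 Male Sprague Dawley rats (n = 3) given 2 mg/kg intravenously in DMSO.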

Structure (SMILES)	half-life
N[C@H](CNc1ncc(-c2ccc3[nH]c(=O)oc3c2)s1)Cc1ccc(C(F)(F)F)cc1	3.8 h
N[C@H](CNc1ncc(-c2ccc3cnccc3c2)s1)Cc1ccc(C(F)(F)F)cc1	2.9 h
N[C@H](CNc1ncc(-c2ccc3c(c2)CC(=O)N3)s1)Cc1ccc(C(F)(F)F)cc1	4.3 h

Biological target: Vascular endothelial growth factor receptor 2 (Homo sapiens, UniProt P35968)
Assay: Inhibition of KDR
Conditions: not given

Chain of Vascular endothelial growth factor receptor 2 (P35968 whole entry): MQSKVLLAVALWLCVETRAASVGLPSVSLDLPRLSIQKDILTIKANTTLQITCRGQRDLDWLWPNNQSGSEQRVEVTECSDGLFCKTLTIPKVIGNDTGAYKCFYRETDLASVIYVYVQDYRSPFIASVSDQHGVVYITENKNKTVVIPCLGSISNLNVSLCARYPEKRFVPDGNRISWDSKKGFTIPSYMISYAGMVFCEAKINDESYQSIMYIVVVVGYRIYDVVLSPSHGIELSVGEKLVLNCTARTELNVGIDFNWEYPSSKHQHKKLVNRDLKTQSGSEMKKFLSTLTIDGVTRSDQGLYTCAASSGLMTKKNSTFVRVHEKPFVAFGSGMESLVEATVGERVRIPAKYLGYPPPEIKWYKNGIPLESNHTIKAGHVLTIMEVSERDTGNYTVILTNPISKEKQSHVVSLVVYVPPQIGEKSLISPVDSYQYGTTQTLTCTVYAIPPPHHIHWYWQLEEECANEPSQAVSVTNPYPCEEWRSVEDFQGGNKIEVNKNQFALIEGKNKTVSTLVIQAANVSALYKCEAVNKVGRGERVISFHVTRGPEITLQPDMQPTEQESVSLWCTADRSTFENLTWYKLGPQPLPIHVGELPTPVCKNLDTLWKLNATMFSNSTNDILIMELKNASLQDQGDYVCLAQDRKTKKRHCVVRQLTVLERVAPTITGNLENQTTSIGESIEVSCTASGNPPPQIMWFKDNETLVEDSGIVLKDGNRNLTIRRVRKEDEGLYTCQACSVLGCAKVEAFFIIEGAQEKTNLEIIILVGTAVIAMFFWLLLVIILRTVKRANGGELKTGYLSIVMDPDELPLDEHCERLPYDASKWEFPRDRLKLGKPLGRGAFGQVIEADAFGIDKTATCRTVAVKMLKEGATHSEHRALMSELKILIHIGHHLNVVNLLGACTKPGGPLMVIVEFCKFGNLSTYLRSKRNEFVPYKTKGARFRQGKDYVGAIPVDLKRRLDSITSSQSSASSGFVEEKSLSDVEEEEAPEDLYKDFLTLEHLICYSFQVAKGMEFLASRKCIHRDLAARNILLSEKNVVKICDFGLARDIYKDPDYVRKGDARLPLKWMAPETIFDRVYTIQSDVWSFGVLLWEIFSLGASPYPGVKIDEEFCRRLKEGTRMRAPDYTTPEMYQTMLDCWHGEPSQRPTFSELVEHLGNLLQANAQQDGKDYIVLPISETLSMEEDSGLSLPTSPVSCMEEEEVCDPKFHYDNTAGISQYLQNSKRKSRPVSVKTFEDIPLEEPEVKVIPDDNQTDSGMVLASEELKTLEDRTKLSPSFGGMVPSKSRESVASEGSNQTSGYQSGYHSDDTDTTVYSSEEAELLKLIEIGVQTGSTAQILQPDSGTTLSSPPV

Structure (SMILES)	IC50
N[C@H](CNc1ncc(-c2ccc3c(c2)CC(=O)N3)s1)Cc1ccc(C(F)(F)F)cc1	300 nM

Biological target: Cyclin-dependent kinase 2 (Homo sapiens, UniProt P24941)
Assay: Inhibition of CDK2
Conditions: not given

Structure (SMILES)	IC50
N[C@H](CNc1ncc(-c2ccc3cn[nH]c(=O)c3c2)s1)Cc1ccc(C(F)(F)F)cc1	> 1000 nM
N[C@H](CNc1nnc(-c2ccc3cnccc3c2)o1)Cc1ccc(C(F)(F)F)cc1	348 nM
N[C@H](CCc1nc(-c2ccc3cnccc3c2)no1)Cc1ccc(C(F)(F)F)cc1	4630 nM
Nc1noc2ccc(-c3cnc(NC[C@@H](N)Cc4ccc(C(F)(F)F)cc4)s3)cc12	> 2000 nM
N[C@H](CCc1cc(-c2ccc3cnccc3c2)no1)Cc1ccc(C(F)(F)F)cc1	117 nM
Nc1cc2cc(-c3cnc(NC[C@@H](N)Cc4ccc(C(F)(F)F)cc4)s3)ccc2cn1	15.4 nM
N[C@H](CNc1ncc(-c2ccc3c(c2)CNC3=O)s1)Cc1ccc(C(F)(F)F)cc1	> 9000 nM
NC(=O)c1ccc(-c2cnc(NC[C@@H](N)Cc3ccc(C(F)(F)F)cc3)s2)cc1	> 10000 nM
N[C@H](CNc1ncc(-c2ccc3[nH]c(=O)oc3c2)s1)Cc1ccc(C(F)(F)F)cc1	138 nM
N[C@H](CNc1ncc(-c2ccc3cnccc3c2)s1)Cc1ccc(C(F)(F)F)cc1	12.4 nM
N[C@H](CNc1ncc(-c2ccc3c(c2)CC(=O)N3)s1)Cc1ccc(C(F)(F)F)cc1	185 nM

Test system: Mus musculus
Assay: Toxicity in human U87MG cells xenografted CD1 nude mouse assessed as loss in body weight po QD for 18 days relative to control
Format: organism-based, U-87MG ATCC
Conditions: in vivo, 432 h
Procedure, shortened: as §1

Structure (SMILES)	Activity
N[C@H](CNc1ncc(-c2ccc3c(c2)CC(=O)N3)s1)Cc1ccc(C(F)(F)F)cc1	2%

Test system: not listed separately
Assay: Plasma concentration in mouse at 30 mg/kg, po after 6 hrs
Format: ADME, organism-based
Parameters: dose 30 mg/kg, route oral
Conditions: not given

Structure (SMILES)	concentration at 6 h
N[C@H](CNc1ncc(-c2ccc3cnccc3c2)s1)Cc1ccc(C(F)(F)F)cc1	1.5 µM
N[C@H](CNc1ncc(-c2ccc3c(c2)CC(=O)N3)s1)Cc1ccc(C(F)(F)F)cc1	3.5 µM

Biological target: Cyclin-dependent kinase 1 (Homo sapiens, UniProt P06493)
Assay: Inhibition of CDK1
Conditions: not given

Chain of Cyclin-dependent kinase 1 (P06493 whole entry): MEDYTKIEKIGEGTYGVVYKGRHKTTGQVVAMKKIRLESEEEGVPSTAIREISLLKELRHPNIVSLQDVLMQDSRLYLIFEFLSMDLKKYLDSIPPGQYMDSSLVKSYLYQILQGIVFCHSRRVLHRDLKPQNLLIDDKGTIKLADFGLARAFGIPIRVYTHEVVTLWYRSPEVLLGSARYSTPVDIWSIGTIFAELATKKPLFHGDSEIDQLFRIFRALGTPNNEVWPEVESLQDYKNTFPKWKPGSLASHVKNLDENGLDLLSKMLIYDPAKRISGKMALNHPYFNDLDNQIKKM

Structure (SMILES)	IC50
N[C@H](CNc1ncc(-c2ccc3c(c2)CC(=O)N3)s1)Cc1ccc(C(F)(F)F)cc1	250 nM

Test system: U-87MG ATCC
Assay: Selectivity ratio of IC50 for AKT1 in human U87MG cells to IC50 for AKT1
Format: cell-based
Conditions: not given

Structure (SMILES)	Ratio IC50
N[C@H](CCc1cc(-c2ccc3cnccc3c2)no1)Cc1ccc(C(F)(F)F)cc1	95
Nc1cc2cc(-c3cnc(NC[C@@H](N)Cc4ccc(C(F)(F)F)cc4)s3)ccc2cn1	77
N[C@H](CNc1ncc(-c2ccc3cnccc3c2)s1)Cc1ccc(C(F)(F)F)cc1	88

Test system: not listed separately
Assay: Clearance in Sprague-Dawley rat at 2 mg/kg, iv
Format: ADME, organism-based
Parameters: dose 2 mg/kg, route intravenous
Conditions: in vivo
Procedure, shortened: as §2

Structure (SMILES)	clearance
N[C@H](CNc1ncc(-c2ccc3[nH]c(=O)oc3c2)s1)Cc1ccc(C(F)(F)F)cc1	26.7 mL/min/kg
N[C@H](CNc1ncc(-c2ccc3cnccc3c2)s1)Cc1ccc(C(F)(F)F)cc1	45 mL/min/kg

Test system: not listed separately
Assay: AUC (0 to 24 hrs) in Sprague-Dawley rat at 5 mg/kg, po
Format: ADME, organism-based
Parameters: time < 24 hr, dose 5 mg/kg, route oral
Conditions: plasma
Procedure, shortened: (§3)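 Male Sprague Dawley rats (n = 3) given 5 mg/kg orally in 2% HPMC, 1% Tween 80, pH 2.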

Structure (SMILES)	AUC(0-t) at 24 h
N[C@H](CNc1ncc(-c2ccc3[nH]c(=O)oc3c2)s1)Cc1ccc(C(F)(F)F)cc1	348 ng·h/mL
N[C@H](CNc1ncc(-c2ccc3cnccc3c2)s1)Cc1ccc(C(F)(F)F)cc1	387 ng·h/mL
N[C@H](CNc1ncc(-c2ccc3c(c2)CC(=O)N3)s1)Cc1ccc(C(F)(F)F)cc1	2600 ng·h/mL

Test system: not listed separately
Assay: Volume of distribution at steady state in Sprague-Dawley rat at 2 mg/kg, iv
Format: ADME, organism-based
Parameters: dose 2 mg/kg, route intravenous
Conditions: in vivo, read-out: Vdss
Procedure, shortened: as §2

Structure (SMILES)	Vd
N[C@H](CNc1ncc(-c2ccc3[nH]c(=O)oc3c2)s1)Cc1ccc(C(F)(F)F)cc1	6.7 L/kg
N[C@H](CNc1ncc(-c2ccc3cnccc3c2)s1)Cc1ccc(C(F)(F)F)cc1	7.1 L/kg
N[C@H](CNc1ncc(-c2ccc3c(c2)CC(=O)N3)s1)Cc1ccc(C(F)(F)F)cc1	6.8 L/kg

Test system: Mus musculus
Assay: Inhibition of HGF-stimulated AKT signaling pathway in mouse liver assessed as phosphorylated PRAS40 level at 30 mg/kg, po dosed 6 hrs prior to HGF challenge and measured after 5 mins by ELISA
Format: functional
Conditions: not given
Procedure, shortened: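 Mice (n = 3, female) dosed 30 mg/kg po in 0.1% PBS/BSA. At 6 h, HGF given by tail-vein injection. Livers harvested 5 min later, and phospho- and total PRAS40 measured by ELISA; inhibition taken from pPRAS40/total ratio. Factorial ANOVA with Dunnett's post hoc test.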

Structure (SMILES)	inhibition in vivo at 30 mg/kg
N[C@H](CNc1ncc(-c2ccc3cnccc3c2)s1)Cc1ccc(C(F)(F)F)cc1	4%
N[C@H](CNc1ncc(-c2ccc3c(c2)CC(=O)N3)s1)Cc1ccc(C(F)(F)F)cc1	43%

Test system: not listed separately
Assay: Inhibition of PKA
Conditions: not given

Structure (SMILES)	IC50
N[C@H](CNc1ncc(-c2ccc3cn[nH]c(=O)c3c2)s1)Cc1ccc(C(F)(F)F)cc1	485 nM
N[C@H](CNc1nnc(-c2ccc3cnccc3c2)o1)Cc1ccc(C(F)(F)F)cc1	133 nM
N[C@H](CCc1nc(-c2ccc3cnccc3c2)no1)Cc1ccc(C(F)(F)F)cc1	980 nM
Nc1noc2ccc(-c3cnc(NC[C@@H](N)Cc4ccc(C(F)(F)F)cc4)s3)cc12	417 nM
N[C@H](CCc1cc(-c2ccc3cnccc3c2)no1)Cc1ccc(C(F)(F)F)cc1	50 nM
Nc1cc2cc(-c3cnc(NC[C@@H](N)Cc4ccc(C(F)(F)F)cc4)s3)ccc2cn1	8.6 nM
N[C@H](CNc1ncc(-c2ccc3c(c2)CNC3=O)s1)Cc1ccc(C(F)(F)F)cc1	356 nM
NC(=O)c1ccc(-c2cnc(NC[C@@H](N)Cc3ccc(C(F)(F)F)cc3)s2)cc1	> 3000 nM
N[C@H](CNc1ncc(-c2ccc3[nH]c(=O)oc3c2)s1)Cc1ccc(C(F)(F)F)cc1	326 nM
N[C@H](CNc1ncc(-c2ccc3cnccc3c2)s1)Cc1ccc(C(F)(F)F)cc1	5.9 nM

Biological target: T1, RAC-alpha serine/threonine-protein kinase (Homo sapiens, UniProt P31749)
Assay: Inhibition of human AKT1 in human U87MG cells assessed as PRAS40 phosphorylation after 1 hr by ELISA
Format: cell-based, U-87MG ATCC
Conditions: not given
Procedure, shortened: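 U-87 MG cells in 5% FBS incubated with inhibitor in threefold serial dilutions for 1 h at 37 °C, then lysed. Phospho-PRAS40 (Thr246) quantified by ELISA and normalized to total PRAS40. Mean ± SD where three or more measurements.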

T1 sequence (P31749 whole entry): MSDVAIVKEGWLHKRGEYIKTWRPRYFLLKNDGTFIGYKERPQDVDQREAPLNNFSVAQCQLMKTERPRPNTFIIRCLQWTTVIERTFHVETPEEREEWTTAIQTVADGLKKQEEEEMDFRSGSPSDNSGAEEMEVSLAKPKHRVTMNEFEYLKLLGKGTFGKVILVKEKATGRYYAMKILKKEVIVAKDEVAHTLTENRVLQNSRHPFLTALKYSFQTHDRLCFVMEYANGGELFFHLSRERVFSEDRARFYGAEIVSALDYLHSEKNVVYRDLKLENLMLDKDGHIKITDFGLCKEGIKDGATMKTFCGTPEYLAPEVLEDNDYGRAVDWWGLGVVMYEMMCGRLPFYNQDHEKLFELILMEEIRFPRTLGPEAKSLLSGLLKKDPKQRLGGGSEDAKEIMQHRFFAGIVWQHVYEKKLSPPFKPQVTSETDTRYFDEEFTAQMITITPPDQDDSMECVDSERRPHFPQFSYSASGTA

Structure (SMILES)	IC50
N[C@H](CCc1cc(-c2ccc3cnccc3c2)no1)Cc1ccc(C(F)(F)F)cc1	3800 nM
Nc1cc2cc(-c3cnc(NC[C@@H](N)Cc4ccc(C(F)(F)F)cc4)s3)ccc2cn1	890 nM
N[C@H](CNc1ncc(-c2ccc3c(c2)CNC3=O)s1)Cc1ccc(C(F)(F)F)cc1	6000 nM
N[C@H](CNc1ncc(-c2ccc3[nH]c(=O)oc3c2)s1)Cc1ccc(C(F)(F)F)cc1	500 nM
N[C@H](CNc1ncc(-c2ccc3cnccc3c2)s1)Cc1ccc(C(F)(F)F)cc1	430 nM
N[C@H](CNc1ncc(-c2ccc3c(c2)CC(=O)N3)s1)Cc1ccc(C(F)(F)F)cc1	300 nM

Biological target: T1, RAC-alpha serine/threonine-protein kinase
Assay: Inhibition of AKT1 after 10 mins by [gamma33]ATP assay
Conditions: not given

Structure (SMILES)	IC50
N[C@H](CNc1ncc(-c2ccc3cn[nH]c(=O)c3c2)s1)Cc1ccc(C(F)(F)F)cc1	> 1000 nM
N[C@H](CNc1nnc(-c2ccc3cnccc3c2)o1)Cc1ccc(C(F)(F)F)cc1	85 nM
N[C@H](CCc1nc(-c2ccc3cnccc3c2)no1)Cc1ccc(C(F)(F)F)cc1	1600 nM
Nc1noc2ccc(-c3cnc(NC[C@@H](N)Cc4ccc(C(F)(F)F)cc4)s3)cc12	453 nM
N[C@H](CCc1cc(-c2ccc3cnccc3c2)no1)Cc1ccc(C(F)(F)F)cc1	40 nM
Nc1cc2cc(-c3cnc(NC[C@@H](N)Cc4ccc(C(F)(F)F)cc4)s3)ccc2cn1	11.6 nM
N[C@H](CNc1ncc(-c2ccc3c(c2)CNC3=O)s1)Cc1ccc(C(F)(F)F)cc1	95 nM
NC(=O)c1ccc(-c2cnc(NC[C@@H](N)Cc3ccc(C(F)(F)F)cc3)s2)cc1	> 3000 nM
N[C@H](CNc1ncc(-c2ccc3[nH]c(=O)oc3c2)s1)Cc1ccc(C(F)(F)F)cc1	8 nM
N[C@H](CNc1ncc(-c2ccc3cnccc3c2)s1)Cc1ccc(C(F)(F)F)cc1	4.9 nM
N[C@H](CNc1ncc(-c2ccc3c(c2)CC(=O)N3)s1)Cc1ccc(C(F)(F)F)cc1	18.3 nM

Test system: U-87 MG
Assay: Inhibition of tumor growth in human U87MG cells xenografted in CD1 nude mouse assessed as tumor volume po QD for 18 days relative to control
Format: functional, organism-based
Conditions: U-87MG ATCC
Procedure, shortened: as §1

Structure (SMILES)	inhibition
N[C@H](CNc1ncc(-c2ccc3c(c2)CC(=O)N3)s1)Cc1ccc(C(F)(F)F)cc1	Dose-dependent effect

Test system: not listed separately
Assay: Cmax in Sprague-Dawley rat at 5 mg/kg, po
Format: ADME, organism-based
Parameters: dose 5 mg/kg, route oral
Conditions: in vivo
Procedure, shortened: as §3

Structure (SMILES)	Cmax
N[C@H](CNc1ncc(-c2ccc3[nH]c(=O)oc3c2)s1)Cc1ccc(C(F)(F)F)cc1	68 ng/mL
N[C@H](CNc1ncc(-c2ccc3cnccc3c2)s1)Cc1ccc(C(F)(F)F)cc1	66 ng/mL
N[C@H](CNc1ncc(-c2ccc3c(c2)CC(=O)N3)s1)Cc1ccc(C(F)(F)F)cc1	417 ng/mL

Biological target: Mast/stem cell growth factor receptor Kit (Homo sapiens, UniProt P10721)
Assay: Inhibition of cKIT
Conditions: not given

Chain of Mast/stem cell growth factor receptor Kit (P10721 whole entry): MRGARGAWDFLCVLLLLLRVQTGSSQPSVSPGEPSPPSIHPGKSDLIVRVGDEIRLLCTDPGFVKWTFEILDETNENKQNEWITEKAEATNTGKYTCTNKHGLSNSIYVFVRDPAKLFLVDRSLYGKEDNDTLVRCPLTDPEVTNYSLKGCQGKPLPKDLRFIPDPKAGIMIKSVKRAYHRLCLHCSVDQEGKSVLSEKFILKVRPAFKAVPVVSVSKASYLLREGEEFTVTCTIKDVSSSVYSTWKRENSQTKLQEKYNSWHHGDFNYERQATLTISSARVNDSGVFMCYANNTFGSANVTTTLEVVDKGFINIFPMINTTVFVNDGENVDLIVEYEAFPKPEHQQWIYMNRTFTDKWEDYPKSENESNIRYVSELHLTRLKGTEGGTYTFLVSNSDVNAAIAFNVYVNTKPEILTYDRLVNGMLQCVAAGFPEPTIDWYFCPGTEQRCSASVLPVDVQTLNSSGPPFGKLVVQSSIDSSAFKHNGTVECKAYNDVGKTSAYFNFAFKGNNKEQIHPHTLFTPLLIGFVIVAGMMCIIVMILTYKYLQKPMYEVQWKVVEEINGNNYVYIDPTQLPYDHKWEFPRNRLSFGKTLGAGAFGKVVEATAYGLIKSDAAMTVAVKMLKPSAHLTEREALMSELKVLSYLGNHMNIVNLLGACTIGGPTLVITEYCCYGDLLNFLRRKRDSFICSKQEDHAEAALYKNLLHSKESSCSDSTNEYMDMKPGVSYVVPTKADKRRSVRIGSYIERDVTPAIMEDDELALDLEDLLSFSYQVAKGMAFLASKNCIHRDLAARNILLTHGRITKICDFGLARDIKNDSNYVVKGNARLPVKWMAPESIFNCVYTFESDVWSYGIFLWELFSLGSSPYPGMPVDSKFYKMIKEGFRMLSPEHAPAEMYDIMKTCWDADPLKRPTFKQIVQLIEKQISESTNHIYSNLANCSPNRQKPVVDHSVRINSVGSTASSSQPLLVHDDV

Structure (SMILES)	IC50
N[C@H](CNc1ncc(-c2ccc3c(c2)CC(=O)N3)s1)Cc1ccc(C(F)(F)F)cc1	110 nM

Test system: not listed separately
Assay: Oral bioavailability in Sprague-Dawley rat at 5 mg/kg
Format: ADME, organism-based
Conditions: in vivo
Procedure, shortened: as §3

Structure (SMILES)	bioavailability
N[C@H](CNc1ncc(-c2ccc3[nH]c(=O)oc3c2)s1)Cc1ccc(C(F)(F)F)cc1	11%
N[C@H](CNc1ncc(-c2ccc3cnccc3c2)s1)Cc1ccc(C(F)(F)F)cc1	20%
N[C@H](CNc1ncc(-c2ccc3c(c2)CC(=O)N3)s1)Cc1ccc(C(F)(F)F)cc1	64%
